In ChEMBL document CHEMBL4396904, “Design, Synthesis, and Anti-HBV Activity of New Bis(l-amino acid) Ester Tenofovir Prodrugs” (ACS Med Chem Lett, 2019):
Active and inactive are the calls of the source. The calls are words filed in the database; no cut-off is given here.

Experiments:
[1] = system: Hepatitis B virus; test: Antiviral activity against HBV infected in human HepG2.2.15 cells assessed as reduction in cytoplasmic DNA synthesis by reed and munch method; assay type: functional, organism-based
Outline: (§1)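 HepG 2.2.15 cells; IC50 is the concentration giving 50% inhibition of cytoplasmic HBV-DNA synthesis; CC50 comes from a CPE (cytopathic effect) cytotoxicity assay in the same cells. Both were derived by the Reed & Muench method, and each experiment was run at least twice separately. SI = CC50/IC50.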

[2] = Cytotoxicity against human HepG2.2.15 cells infected with HBV; assay type: cell-based, HepG2 2.2.15; outline: as §1
[3] = Selectivity index, ratio of CC50 for human HepG2.2.15 cells to IC50 for HBV infected in human HepG2.2.15 cells; assay type: toxicity, cell-based; conditions: read-out: Ratio CC50/IC50; outline: as §1
[4] = system: HBV genotype D; test: Antiviral activity against HBV genotype D hydrodynamically infected as pHBV1.3 mer plasmid carrying viral genome in C57BL/6 mouse assessed as log10 reduction in serum viral DNA level at 0.10 to 0.50 mmol/kg/day, po via gavage administered as twice daily dosage and measured on day 4 post treatment by qRT-PCR analysis; assay type: functional, hepatitis B virus genotype D
Outline: (§2)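 C57BL/6 mice were hydrodynamically injected with HBV 1.3mer plasmid. From one day later (day 0), they were gavaged twice daily at […] or with vehicle; ETV was given orally once daily; n = 5-6 per group. Blood was taken at days 0, 2, 4 and 6, and serum HBV DNA was measured by real-time PCR. Body weight was recorded over 6 days of treatment. Significance was set against vehicle.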

[5] = system: Hepatitis B virus; test: Antiviral activity against HBV infected in pekin duck assessed as reduction in serum viral DNA level administered via oral gavage twice daily for 14 days and measured on day 14 post treatment and on day 3 after treatment cessation by qRT-PCR analysis; assay type: functional, organism-based
Outline: (§3)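 DHBV-infected ducks, six per group, were gavaged twice daily at 0.1, 0.2 or […] or with vehicle (0.5% CMC-Na or water); 3TC was given orally once daily. Blood was collected at day 0 (pretreatment), day 7, day 14 and 3 days after cessation. Serum DHBV DNA was extracted and quantified by real-time PCR. Body weight was monitored during treatment. Comparison was against vehicle.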

[6] = Toxicity against Pekin duck infected with HBV assessed as change in body weight at 0.1 to 0.4 mmol/kg, po twice daily for 14 days administered via gavage and measured every day during compound dosing; assay type: organism-based; conditions: anas platyrhynchos, in vivo, 336 h; outline: as §3
[7] = Toxicity against Pekin duck infected with HBV assessed as change in body weight at 0.2 to 0.4 mmol/kg, […] for 14 days and measured every day during compound dosing; assay type: organism-based; conditions: anas platyrhynchos, in vivo, po, 336 h
Outline: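 DHBV-infected ducks, six per group, were gavaged twice daily at 0.1, 0.2 or […], with vehicle groups of 0.5% CMC-Na or water; 3TC was given orally once daily. Serum DHBV DNA was measured by real-time PCR on days 0, 7 and 14 and 3 days after dosing stopped, and body weight was monitored. Data are mean ± SD.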

[8] = system: Hepatitis B virus; test: Antiviral activity against HBV infected in pekin duck assessed as reduction in serum viral DNA level at 0.4 mmol/kg, po once daily for 14 days and measured on days 7, 14 post treatment and on day 3 after treatment cessation by qRT-PCR analysis; assay type: functional, organism-based
[9] = Half-life in Sprague-Dawley rat at 20 mg/kg, po administered as single dose and measured after 0.25 to 24 hrs by HPLC analysis; assay type: ADME, organism-based; conditions: in vivo
Outline: (§4)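 Male/female unspecified SD rats, n = 3 per group, received a single dose of TFV at 20 mg/kg by mouth or 5 mg/kg intravenously. Prodrugs were given orally at an equimolar […]. PK parameters were calculated for the released TFV and reported as means.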

[10] = Oral bioavailability in Sprague-Dawley rat at 20 mg/kg administered as single dose and measured after 0.25 to 24 hrs by HPLC analysis; assay type: ADME, organism-based; conditions: in vivo; outline: as §4
[11] = AUC(0 to infinity) in Sprague-Dawley rat at 20 mg/kg, po administered as single dose and measured after 0.25 to 24 hrs by HPLC analysis; assay type: ADME, organism-based; set-up: dose 20 mg/kg, time infinity, route oral; conditions: in vivo; outline: as §4
[12] = Half-life in Sprague-Dawley rat at 5 mg/kg, iv; assay type: ADME, organism-based; conditions: in vivo; outline: as §4
[13] = Cmax in Sprague-Dawley rat at 20 mg/kg, po administered as single dose and measured after 0.25 to 24 hrs by HPLC analysis; assay type: ADME, organism-based; set-up: dose 20 mg/kg, route oral; conditions: in vivo; outline: as §4
[14] = AUC(0 to infinity) in Sprague-Dawley rat at 5 mg/kg, iv; assay type: ADME, organism-based; set-up: dose 5 mg/kg, route intravenous, time infinity; conditions: in vivo; outline: as §4
[15] = Clearance in Sprague-Dawley rat at 5 mg/kg, iv; assay type: ADME, organism-based; conditions: in vivo; outline: as §4
[16] = Tmax in Sprague-Dawley rat at 20 mg/kg, po administered as single dose and measured after 0.25 to 24 hrs by HPLC analysis; assay type: ADME, organism-based; conditions: in vivo; outline: as §4
[17] = system: Rattus norvegicus; test: Ratio of compound oral bioavailability in Sprague-Dawley rat at 45.5 mg/kg administered as single dose to TDF oral bioavailability in Sprague-Dawley rat at 44.3 mg/kg administered as single dose by HPLC analysis; assay type: ADME, organism-based; conditions: in vivo
Outline: (§5)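 SD rats received a single oral dose at equimolar […] (TFV 20 mg/kg); intravenous TFV was given at 5 mg/kg. PK parameters were derived from plasma TFV, including oral bioavailability F; n = 3 per group.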

[18] = system: Hepatitis B virus; test: Potency index, ratio of TFV IC50 to compound IC50 for antiviral activity against HBV infected in human HepG2.2.15 cells; assay type: functional
[19] = system: Hepatitis B virus; test: Potency index, ratio of Lamivudine IC50 to compound IC50 for antiviral activity against HBV infected in human HepG2.2.15 cells; assay type: functional
[20] = system: Rattus norvegicus; test: Ratio of compound oral bioavailability in Sprague-Dawley rat at 45.5 mg/kg administered as single dose to TFV oral bioavailability in Sprague-Dawley rat at 20 mg/kg administered as single dose by HPLC analysis; assay type: ADME, organism-based; conditions: in vivo; outline: as §5
[21] = system: HBV genotype D; test: Antiviral activity against HBV genotype D hydrodynamically infected as pHBV1.3 mer plasmid carrying viral genome in C57BL/6 mouse assessed as reduction in serum viral DNA level administered via oral gavage twice daily and measured upto 6 days post treatment by qRT-PCR analysis; assay type: functional, organism-based; conditions: hepatitis B virus genotype D; outline: as §2
[22] = system: HBV genotype D; test: Antiviral activity against HBV genotype D hydrodynamically infected as pHBV1.3 mer plasmid carrying viral genome in C57BL/6 mouse assessed as reduction in serum viral DNA level at 0.1 to 1 mg/kg, po once daily and measured upto 6 days post treatment by qRT-PCR analysis; assay type: functional, organism-based; conditions: hepatitis B virus genotype D
Outline: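 C57BL/6 mice received the HBV 1.3mer plasmid by hydrodynamic tail-vein injection. From one day later they were dosed by oral gavage twice daily at […], with vehicle groups of 20% Kolliphor HS 15 or water; ETV was given once daily. There were 5-6 mice per group. Serum HBV DNA was measured by real-time PCR on days 0, 2, 4 and 6, and body weight was tracked over the 6 days.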

[23] = Toxicity against C57BL/6 mouse hydrodynamically infected with pHBV1.3 mer plasmid carrying HBV genotype D assessed as change in body weight at 0.1 to 1 mg/kg, po once daily and measured upto 6 days post treatment; assay type: organism-based; conditions: in vivo, 144 h

Structure (SMILES) | IC50 [1] | CC50 [2] | selectivity ratio [3] | other results
CC(C)[C@H](N)C(=O)OCCCOP(=O)(CO[C@H](C)Cn1cnc2c(N)ncnc21)OCCCOC(=O)[C@@H](N)C(C)C | > 3.24 µM | 51.9 µM |  | 
CC(C)C[C@H](N)C(=O)OCCCOP(=O)(CO[C@H](C)Cn1cnc2c(N)ncnc21)OCCCOC(=O)[C@@H](N)CC(C)C | 4.22 µM | 218 µM | 47 | 
CC(C)OC(=O)OCOP(=O)(CO[C@H](C)Cn1cnc2c(N)ncnc21)OCOC(=O)OC(C)C.O=C(O)/C=C/C(=O)O [TENOFOVIR DISOPROXIL FUMARATE] | 0.85 µM | 20.7 µM | 24 | log(activity) [4]: 1.7; inhibition [5]: Dose-dependent effect; Activity [6]: Non-Toxic
C[C@H](Cn1cnc2c(N)ncnc21)OCP(=O)(OCCOC(=O)[C@@H](N)Cc1ccccc1)OCCOC(=O)[C@@H](N)Cc1ccccc1 | 2.93 µM | 315 µM | 97 | 
Nc1ccn([C@@H]2CS[C@H](CO)O2)c(=O)n1 [LAMIVUDINE] | 2.22 µM | > 218 µM | > 98 | Activity [7]: Non-Toxic; inhibition [8]: Active
CC[C@H](C)[C@H](N)C(=O)OCCCOP(=O)(CO[C@H](C)Cn1cnc2c(N)ncnc21)OCCCOC(=O)[C@@H](N)[C@@H](C)CC | > 49.6 µM | 315 µM |  | 
CC(C)[C@H](N)C(=O)OCCOP(=O)(CO[C@H](C)Cn1cnc2c(N)ncnc21)OCCOC(=O)[C@@H](N)C(C)C | 2.6 µM | 218 µM | 84 | 
C[C@H](Cn1cnc2c(N)ncnc21)OCP(=O)(O)O [TENOFOVIR ANHYDROUS] | 16 µM | 435 µM | 27 | half-life [9]: 3.56 h; bioavailability [10]: 1.41%; AUC(0-inf) [11]: 888 ng·h/mL; half-life [12]: 10.2 h; Cmax [13]: 207 ng/mL; AUC(0-inf) [14]: 15800 ng·h/mL; clearance [15]: 5.35 mL/min/kg; Tmax [16]: 0.833 h
CC(C)[C@H](N)C(=O)OCOP(=O)(CO[C@H](C)Cn1cnc2c(N)ncnc21)OCOC(=O)[C@@H](N)C(C)C.Cl | 0.71 µM | 57.3 µM | 80 | Ratio [17]: 3; log(activity) [4]: 1.1; inhibition [5]: Dose-dependent effect; Ratio IC50 [18]: 22; Activity [6]: Non-Toxic; Ratio IC50 [19]: 3; Ratio [20]: 7; inhibition [21]: Dose-dependent effect
C=C1[C@H](CO)[C@@H](O)C[C@@H]1n1cnc2c(=O)[nH]c(N)nc21.O [ENTECAVIR] |  |  |  | inhibition [22]: Active; Activity [23]: Non-Toxic
CC[C@H](C)[C@H](N)C(=O)OCCOP(=O)(CO[C@H](C)Cn1cnc2c(N)ncnc21)OCCOC(=O)[C@@H](N)[C@@H](C)CC | 12.2 µM | 294 µM | 24 | 
CC(C)C[C@H](N)C(=O)OCCOP(=O)(CO[C@H](C)Cn1cnc2c(N)ncnc21)OCCOC(=O)[C@@H](N)CC(C)C | > 13 µM | 218 µM |  | 
